Data set [1] deals with Escherichia coli. Put plainly: Induction of terbium(3)-loaded Escherichia coli lipid extract liposome membrane disruption at 10 uM measured after 20 mins by fluorescence assay relative to control. The class given is cell membranes.
The subject of data set [2] is Pseudomonas aeruginosa. Description: Antibacterial activity against Pseudomonas aeruginosa PAO1 measured after 20 hrs by microtiter dilution method. Format: functional. The settings on record: PAO1, 20 h. In outline: (§1)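 Mueller-Hinton broth microdilution; 2-fold serial dilutions of peptide from 0 to 50 μM incubated 20 h at 37 °C with 50 000 cfu/well from an overnight MHB culture. Bacterial growth read as background-subtracted OD600. MIC recorded as the peptide concentration at which growth is inhibited. P. aeruginosa isolates came from sputum of cystic fibrosis patients with infections persisting after inhaled tobramycin.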

Data set [3] concerns Escherichia coli. Put plainly: Binding affinity to Escherichia coli lipid extract liposome membrane at 10 uM by tryptophan fluorescence quenching method. Format: cell membranes. In outline:
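Acrylamide quenching of Trp; peptide 10 μM with 0.8 mg/mL E. coli lipid liposomes. Excitation at 295 nm, emission 310–400 nm. Read-out is the Stern–Volmer slope, with larger slopes meaning more quenching. At least two independent experiments, error given as standard deviation.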

In data set [4] the test system is Pseudomonas aeruginosa. Description: Antibacterial activity against tobramycin-pretreated Pseudomonas aeruginosa isolate 214 measured after 20 hrs by microtiter dilution method. Format: functional. The essentials: as §1
Data set [5] concerns Escherichia coli. Description: Binding affinity to Escherichia coli lipid extract liposome membrane at 25 uM by CD spectroscopic analysis. Format: cell membranes. In outline: (§2)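 CD spectra of 25 μM peptide in 10 mM Tris, 10 mM NaCl, pH 7.4, with 2 mg/mL E. coli total lipid extract or POPC liposomes, equilibrated overnight. Helicity judged at 222 nm. Average of at least three independent experiments.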

The test system of data set [6] is Pseudomonas aeruginosa. Put plainly: Antibacterial activity against tobramycin-pretreated Pseudomonas aeruginosa isolate 330 after 20 hrs by microtiter dilution method. Format: functional. The essentials:
as §1

A short description of data set [7]: Stability of the compound assessed as Engyodontium album PMSF-pretreated proteinase K-mediated compound hydrolysis at 20 uM incubated for 10 mins at 70 degC by coomassie blue staining-based NuPAGE analysis. Format: ADME. The conditions noted are these: parengyodontium album, 1 h, in the assay text read “incubated for up to 1 hr at 37 degC” for “incubated for 10 mins at 70 degC”. In outline: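 Reactions stopped with 5 mM PMSF; PMSF-preinhibited enzyme served as control. Samples heated 70 °C for 10 min and run on 12% Bis-Tris gels with Coomassie staining. Band density normalized to T0.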

The test system of data set [8] is Escherichia coli. Put plainly: Antibacterial activity against Escherichia coli K-12 measured after 20 hrs by microtiter dilution method. The class given is functional. The settings on record: K-12, 20 h. The essentials:
as §1

The test system of data set [9] is Lipid bilayer. Description: Binding affinity to POPC membrane at 25 uM by CD spectroscopic analysis. Format: ADME. In outline:
as §2

Data set [10] has as its system Pseudomonas aeruginosa. Put plainly: Antibacterial activity against tobramycin-pretreated Pseudomonas aeruginosa isolate 380 after 20 hrs by microtiter dilution method. The class given is functional. The essentials: as §1
Data set [11] is described as follows: Hemolytic activity in human RBC assessed as hemolysis at 320 to 640 uM measured after 1 hr. The class given is ADME, cell-based, Erythrocyte. The settings on record: human red blood cells (erythrocytes), read-out: Activity. The essentials:
(§3)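 Fresh human erythrocytes washed and resuspended in PBS to a final 4% (v/v). Incubated 1 h at 37 °C with 2-fold serial peptide dilutions from 0 to 640 μM. Supernatant absorbance at 540 nm; PBS taken as 0% and 1% Triton as 100% hemolysis. Standard deviation reported; one-way ANOVA applied.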

Data set [12] is described as follows: Hemolytic activity in human RBC assessed as hemolysis at 40 uM measured after 1 hr. The class given is ADME, cell-based, Erythrocyte. The settings on record: human red blood cells (erythrocytes), read-out: Activity. In outline:
as §3

Data set [13] deals with Pseudomonas aeruginosa. Put plainly: Antibacterial activity against tobramycin-pretreated Pseudomonas aeruginosa isolate 287 measured after 20 hrs by microtiter dilution method. Format: functional. In outline:
as §1

For data set [14], the system named is Escherichia coli. Description: Binding affinity to Escherichia coli lipid extract liposome membrane at 10 uM by tryptophan fluorescence method. The class given is cell membranes. In outline:
(§4)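 Peptide at 10 μM in 10 mM Tris, 10 mM NaCl, pH 7.4, with 0.8 mg/mL E. coli total lipid extract or POPC liposomes, equilibrated overnight before recording. Trp excited at 280 nm, emission scanned 300–400 nm. After background subtraction, the wavelength of maximal emission was taken.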

Data set [15] relates to Lipid bilayer. Put plainly: Binding affinity to terbium(3)-loaded POPC membrane at 10 uM measured for 10 mins by fluorescence assay relative to control. Format: ADME. The essentials: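 Tb3+-loaded liposomes, E. coli lipid or POPC, size-exclusion exchanged and diluted to 2.5% (v/v) in dipicolinic acid buffer, stirring. Peptide added at 10 μM. Tb3+ excited at 314 nm, emission at 544 nm recorded for 10 min. Liposome-only signal subtracted, normalized to a 0.1% Triton-lysed control as 100% disruption.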

The subject of data set [16] is Lipid bilayer. Description: Binding affinity to POPC membrane at 10 uM by tryptophan fluorescence method. Format: ADME. In outline: as §4
Data set [17] relates to Lipid bilayer. Put plainly: Binding affinity to 11,12-BrPC-loaded POPC membrane at 10 uM by tryptophan fluorescence method. Format: ADME.

The source made the active and inactive calls. No cut-off for these calls is given here. Where only a bound is given, the exact number is not on record here.

The values that follow come from ChEMBL document CHEMBL4364261, “Positive Charge Patterning and Hydrophobicity of Membrane-Active Antimicrobial Peptides as Determinants of Activity, Toxicity, and Pharmacokinetic Stability” (J Med Chem, 2019).

As for H-KAAKKFAKAWAKAFKAA-NH2, the values for the Activity in data set [1] and in data set [9] were 8% and “Not Active”, respectively. Also, the minimum inhibitory concentration (MIC) in data set [2] is 50 µM; in data set [4] it was greater than 50 µM; in [6], greater than 50 µM; in data set [8], 12.5 µM; in data set [10], greater than 50 µM; in data set [13], greater than 50 µM. For the same substance, the outcome in data set [3], in [5] and in [14] was Active. In addition, the Stability result in data set [7] is “Unstable”. Further, the hemolysis at 1 h, up to 640 µM in data set [11] was less than 1%. The hemolysis at 1 h, 40 µM in data set [12] is 0%.

As to H-KALKKFLKAWAKLFKAL-NH2, the Activity in [1] is 40%; in [15], 25 to 70%; in data set [16] it was “Active”; in [9], “Active”; in data set [17], “Active”. Also, the MIC worked out at 3.1 µM in data set [2]; 3.1 µM in data set [4]; 6.3 µM in data set [6]; 1.6 µM in data set [8]; 6.3 µM in data set [10]; 3.1 µM in data set [13]. Further, the result in data set [3] was inactive. The outcome in [5] was Active. For the same substance, the hemolysis at 1 h, up to 640 µM in [11] was less than 1%. Moreover, in data set [12], the hemolysis at 1 h, 40 µM is 81%.

As to H-KKAKAFAKAWAKAFKAA-NH2, the results for the Activity in data set [1] and in data set [9] were 80% and “Not Active”, respectively. Also, the MIC in [2] was 25 µM; in data set [4] it was 50 µM; in [6], greater than 50 µM; in data set [8] it was 12.5 µM; in data set [10], greater than 50 µM; in data set [13], 50 µM. Also, the outcome in data set [5] and in data set [14] was Active. Besides, the Stability result in data set [7] is “Unstable”. The hemolysis at 1 h, up to 640 µM in data set [11] was less than 1%. Further, the hemolysis at 1 h, 40 µM in data set [12] turned out to be 0%.

For H-KKKAAFAKAWAKAFKAA-NH2, the Activity was 80% in [1] and “Not Active” in data set [9]. Further, the MIC in [2] is 50 µM; in data set [4] it was 50 µM; in data set [6] it was greater than 50 µM; in data set [8], 25 µM; in [10], greater than 50 µM; in data set [13] it was greater than 50 µM. For the same substance, the outcome in data set [5] and in data set [14] was Active. Besides, the Stability entry in data set [7] is given as “Unstable”. The hemolysis at 1 h, up to 640 µM in [11] was less than 1%. For the same substance, the hemolysis at 1 h, 40 µM in [12] is 0%.

Consider H-KKKAAFLKLWAKLFKAL-NH2, for which the Activity in [1] was 40%; in [15], 25 to 70%; in data set [16] it was “Active”; in data set [9], “Active”. Moreover, the MIC stood at 3.1 µM in data set [2]; 3.1 µM in data set [4]; 6.3 µM in data set [6]; 3.1 µM in data set [8]; 3.1 µM in data set [10]; 3.1 µM in [13]. For the same substance, the result in data set [5] was Active. In addition, the hemolysis at 1 h, 40 µM in [12] amounted to 100%.

For H-KKKKAAFAKAWAKAFAA-NH2, the MIC was 50 µM in data set [2]; 50 µM in [4]; greater than 50 µM in data set [6]; 12.5 µM in data set [8]; 50 µM in data set [10]; greater than 50 µM in [13]. The result in [5] and in [14] was Active. Also, the Stability entry in data set [7] was “Unstable”. Besides, the Activity result in data set [9] is “Not Active”. Also, in data set [11], the hemolysis at 1 h, up to 640 µM was less than 1%. The hemolysis at 1 h, 40 µM in [12] is 0%.

For H-KKKKAAFLKLWLKLFAA-NH2, the Activity is 40% in [1], 25 to 70% in data set [15], “Active” in data set [16] and “Active” in data set [9]. The MIC in [2] was greater than 50 µM; in data set [4], greater than 50 µM; in data set [6], greater than 50 µM; in [8] it was 12.5 µM; in data set [10] it was greater than 50 µM; in [13] it was greater than 50 µM. Moreover, in data set [5], the outcome was Active. Also, the hemolysis at 1 h, 40 µM in data set [12] amounted to 8%.

As to H-KKKKKAAFAKAWAAFAA-NH2, the MIC in data set [2] was found to be 25 µM; in data set [4], 25 µM; in [6], 50 µM; in data set [8], 6.3 µM; in [10], 50 µM; in [13], 50 µM. In addition, the outcome in [5] and in data set [14] was Active. Moreover, in data set [7], the Stability result is “Stable”. Moreover, the Activity result in data set [9] was “Not Active”. Further, in [11], the hemolysis at 1 h, up to 640 µM was less than 1%. The hemolysis at 1 h, 40 µM in data set [12] was determined as 0%.

With H-KKKKKALFLKLWAAFLA-NH2, the Activity in data set [1] is 40%; in data set [15], 25 to 70%; in data set [16], “Active”; in data set [9] it was “Active”. Moreover, the minimum inhibitory concentration (MIC) in [2] was 12.5 µM; in data set [4], 6.3 µM; in [6] it was 12.5 µM; in data set [8] it was 3.1 µM; in [10], greater than 50 µM; in [13], 6.3 µM. Moreover, in data set [5], the result was Active. In addition, the hemolysis at 1 h, 40 µM in data set [12] was found to be 49%.

Consider H-KKKKKKAAFAAWAAFAA-NH2, for which the values for the Activity in [1] and in data set [9] were 35% and “Not Active”, respectively. The MIC was determined as 12.5 µM in data set [2]; 3.1 µM in data set [4]; 25 µM in data set [6]; 1.6 µM in [8]; 12.5 µM in data set [10]; 3.1 µM in data set [13]. Besides, the outcome in data set [3], in data set [5] and in data set [14] was Active. Moreover, the Stability result in data set [7] is reported as “Stable”. In addition, the hemolysis at 1 h, up to 640 µM in [11] was less than 1%. Moreover, the hemolysis at 1 h, 40 µM in data set [12] worked out at 0%.

H-KKKKKKALFALWLAFLA-NH2: the Activity was 80% in data set [1]; 4 to 8% in data set [15]; “Active” in [16]; “Active” in [9]; “Not Active” in [17]. Besides, the minimum inhibitory concentration (MIC) in [2] was greater than 50 µM; in data set [4] it was 50 µM; in data set [6], greater than 50 µM; in [8], 12.5 µM; in data set [10] it was greater than 50 µM; in [13], 25 µM. The result in data set [3] and in [5] was Active. Also, the hemolysis at 1 h, 40 µM in data set [12] stood at 33%.

In the case of H-KKLKAFLKAWAKLFKAL-NH2, the Activity is 40% in [1], 25 to 70% in data set [15], “Active” in data set [16] and “Active” in data set [9]. The MIC in data set [2] was found to be 3.1 µM; in [4], 3.1 µM; in data set [6] it was 6.3 µM; in data set [8] it was 1.6 µM; in [10], 1.5 µM; in data set [13], 3.1 µM. Besides, the result in [5] was Active. Moreover, the hemolysis at 1 h, up to 640 µM in data set [11] is less than 1%. Moreover, the hemolysis at 1 h, 40 µM in data set [12] stood at 89%.
